Published values of several laboratories.
STING1 H232R: Stimulator of interferon genes protein (STING1, Homo sapiens, UniProt Q86WV6, H232R)

SMILES | target | assay | setting | endpoint | value
CC(C)C[C@H](NC(=O)[C@H](Cc1ccccc1)NC(=O)[C@H](Cc1ccc(O)cc1)NC(=O)CNC(=O)[C@H](CCCCN)NC(=O)[C@H](CO)NC(=O)[C@H](CCC(N)=O)NC(=O)CNC(=O)[C@@H](NC(=O)[C@H](CO)NC(=O)[C@@H]1CCCN1C(=O)[C@H](CO)NC(=O)[C@H](CCC(N)=O)NC(=O)[C@H](Cc1ccc(O)cc1)NC(=O)[C@H](CCC(=O)O)NC(=O)[C@H](C)NC(=O)[C@H](CCCCN)NC(=O)[C@@H](N)Cc1ccccc1)C(C)C)C(=O)N[C@@H](Cc1ccccc1)C(=O)N[C@@H](CCCNC(=N)N)C(=O)N1CCC[C@H]1C(=O)N[C@@H](CCCNC(=N)N)C(=O)N[C@@H](CC(N)=O)C(N)=O | Neuromedin-U receptor 1 (NMUR1, Homo sapiens, UniProt Q9HB89) | inositol phosphate, agonist |  | EC50 | 0.447 nM
Nc1nccc(-c2cccc(-c3ccccc3)c2)n1 | Phosphatidylinositol 5-phosphate 4-kinase type-2 gamma (PIP4K2C, Homo sapiens, UniProt Q8TBX8) | binding |  | Kd | 64 nM
CN1CCC[C@H]1c1cccnc1 | Urea transporter 1 (Slc14a1, Rattus norvegicus, UniProt P97689) | transporter uptake, inhibitor |  | IC50 | ~40000 nM
Nc1ccn([C@@H]2O[C@H](COP(=O)(O)OP(=O)(O)OP(O)(O)=S)[C@@H](O)[C@H]2O)c(=O)n1 | virB (Shigella flexneri, UniProt P0A247) | binding, ITC |  | Kd | 14300 nM
CC(C)C[C@@H]1NC(=O)[C@H](Cc2ccc(O)cc2)NC(=O)[C@H](C(C)C)NC(=O)[C@H](Cc2ccc(O)cc2)NC(=O)[C@H](CC(N)=O)NC(=O)[C@H](Cc2ccccc2)N(C)C(=O)[C@@H]2CCCN2C(=O)[C@H](Cc2ccc(O)cc2)NC(=O)[C@H](C(C)C)NC(=O)[C@H](CC(C)C)NC(=O)[C@H](Cc2ccccc2)NC(=O)CSC[C@@H](C(=O)NCC(N)=O)NC1=O | STING1 H232R | ligand displacement, TR-FRET |  | IC50 | 38000 nM
CC(C)CCC[C@@H](C)[C@H]1CC[C@H]2[C@@H]3C[C@@H](n4cncc4CCN)[C@@]4(O)C[C@@H](O)CC[C@]4(C)[C@H]3CC[C@]12C | Bifunctional epoxide hydrolase 2 (EPHX2, Homo sapiens, UniProt P34913) | enzyme activity, inhibitor |  | IC50 | > 100000 nM
NC(=O)CCCC/C=C1\C(=O)OC1CCCCCCCCCc1ccccc1 (stereo not drawn) | Phosphatidylserine lipase ABHD16A (Homo sapiens, UniProt O95870) | enzyme activity, inhibitor |  | IC50 | 200 to 500 nM
CCC(C)c1cccc(C(C)CC)c1O (stereo not drawn) | Potassium/sodium hyperpolarization-activated cyclic nucleotide-gated channel 1 (Hcn1, Mus musculus, UniProt O88704) | ion current, two-electrode voltage clamp | oocytes | IC50 | ~30000 nM
CC(=O)CC(=O)C(=O)O | 4-hydroxy-tetrahydrodipicolinate synthase (dapA, Escherichia coli K-12, UniProt P0A6L2) | enzyme activity, inhibitor, absorbance |  | Ki | 1400 nM
CC(C)[C@@H]1NC(=O)[C@@H]2CCCN2C(=O)[C@H](Cc2ccccc2)NC(=O)CSC[C@@H](C(=O)N[C@@H](Cc2ccc(O)cc2)C(N)=O)NC(=O)[C@H](Cc2c[nH]c3ccccc23)NC(=O)[C@H](CCCCN)NC(=O)[C@H](Cc2ccccc2)N(C)C(=O)[C@H](Cc2ccccc2)NC1=O | STING1 H232R | binding, SPR |  | Kd | 250 nM
N=C(N)NCCC[C@H](N)C(=O)O | Nitric oxide synthase, inducible (Nos2, Mus musculus, UniProt P29477) | cell-free assay |  | Kd | 2600 nM
O=C(CCCc1ccc(N(CCCl)CCCl)cc1)NCCC1CCN(CCOc2ccc(Oc3c(-c4ccc(O)cc4)sc4cc(O)ccc34)cc2)CC1 | Estrogen receptor beta (ESR2, Homo sapiens, UniProt Q92731) | ligand displacement, radioligand |  | IC50 | 67 nM
